Measured values published in ChEMBL document CHEMBL2086229, “Synthesis and biological activities of 4-substituted pyrrolo[2,3-a]carbazole Pim kinase inhibitors” (Eur J Med Chem, 2012).
pIC50: −log10 of the molar value. Active and inactive are the calls of the source. The calls are words filed in the database; no cut-off is given here.

Legend:
[1] = molecular target: T1, Serine/threonine-protein kinase pim-3 (Homo sapiens, UniProt Q86V86); experiment: Inhibition of human Pim3 using RSRHSSYPAGT as substrate assessed as residual activity at 1 uM
[2] = molecular target: Serine/threonine-protein kinase pim-2 (Homo sapiens) (UniProt Q9P1W9); experiment: Inhibition of human Pim2 using RSRHSSYPAGT as substrate assessed as residual activity at 10 uM
Sequence of Serine/threonine-protein kinase pim-2 (Homo sapiens) (Q9P1W9 whole entry, looked up): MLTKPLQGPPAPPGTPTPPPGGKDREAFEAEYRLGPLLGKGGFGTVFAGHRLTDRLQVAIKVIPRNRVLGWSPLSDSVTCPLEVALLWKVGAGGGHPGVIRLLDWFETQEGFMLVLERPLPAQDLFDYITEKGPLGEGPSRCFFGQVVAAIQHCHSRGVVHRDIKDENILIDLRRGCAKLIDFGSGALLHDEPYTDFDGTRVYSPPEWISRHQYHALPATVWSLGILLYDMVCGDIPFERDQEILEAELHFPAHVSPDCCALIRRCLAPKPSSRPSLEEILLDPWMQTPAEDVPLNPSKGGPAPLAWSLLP

PC-3 [3] = experiment: Antiproliferative activity against human PC3 cells after 48 hrs by resazurin reduction test; type: functional, cell-based
Summary of the method: (§1)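 Cells kept as monolayers in Glutamax MEM with Earle's salts, 10% fetal calf serum, sodium pyruvate, non-essential amino acids and gentamicin, 37 °C, 5% CO2. Seeded at 5 × 10³ cells/well, adhered 16 h, then given drug from 20 mM DMSO stock for 48 h continuously. Resazurin (25 μg/mL, 1 h, 37 °C) fluorescence read at ex 530/em 590 nm. IC50 taken from concentration–survival curve versus control wells, blank subtracted.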

[4] = molecular target: T2, Serine/threonine-protein kinase pim-1 (Homo sapiens, UniProt P11309); experiment: Inhibition of human Pim1 using RSRHSSYPAGT as substrate assessed as residual activity at 1 uM
Target sequence in this assay (P11309 whole entry, looked up): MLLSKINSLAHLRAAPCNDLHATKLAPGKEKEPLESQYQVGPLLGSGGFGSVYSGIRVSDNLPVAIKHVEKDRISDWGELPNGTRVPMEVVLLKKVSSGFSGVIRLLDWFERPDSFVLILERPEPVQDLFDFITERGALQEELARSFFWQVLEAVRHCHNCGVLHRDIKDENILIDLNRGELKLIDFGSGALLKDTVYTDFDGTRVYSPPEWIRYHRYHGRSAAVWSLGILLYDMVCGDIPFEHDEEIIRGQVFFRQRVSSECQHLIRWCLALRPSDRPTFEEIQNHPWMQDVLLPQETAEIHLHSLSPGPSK

DU-145 = experiment: Antiproliferative activity against human DU145 cells after 48 hrs by resazurin reduction test; type: functional, cell-based; summary of the method: as §1
[5] = molecular target: T2, Serine/threonine-protein kinase pim-1; experiment: Inhibition of human Pim1 using RSRHSSYPAGT as substrate assessed as residual activity at 10 uM
Target sequence in this assay (P11309 whole entry, looked up): as above

[6] = molecular target: T1, Serine/threonine-protein kinase pim-3; experiment: Inhibition of human Pim3 using RSRHSSYPAGT as substrate assessed as residual activity at 10 uM
[7] = molecular target: Serine/threonine-protein kinase pim-2 (Homo sapiens) (UniProt Q9P1W9); experiment: Inhibition of human Pim2 using RSRHSSYPAGT as substrate assessed as residual activity at 1 uM
[8] = molecular target: T1, Serine/threonine-protein kinase pim-3; experiment: Inhibition of human Pim3 using RSRHSSYPAGT as substrate
PA-1 [9] = experiment: Antiproliferative activity against human PA1 cells after 48 hrs by resazurin reduction test; type: functional, cell-based; summary of the method: as §1
[10] = molecular target: T2, Serine/threonine-protein kinase pim-1; experiment: Inhibition of human Pim1 using RSRHSSYPAGT as substrate
Target sequence in this assay (P11309 whole entry): as the sequence (P11309 whole entry, looked up) above

[11] = Antiproliferative activity against human fibroblasts after 48 hrs by resazurin reduction test; type: cell-based; details: Fibroblast; summary of the method: as §1
PC-3 [12] = experiment: Antiproliferative activity against human PC3 cells assessed as growth inhibition at 10 uM after 48 hrs by resazurin reduction test; type: functional, cell-based
Summary of the method: (§2)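 PA1 and PC3 cells seeded at 5 × 10³ per well, adhered 16 h, then exposed 48 h continuously to a single drug concentration (1 or 10 μM) from 20 mM DMSO stock. Growth read by resazurin reduction (25 μg/mL, 1 h, 37 °C), fluorescence ex 530/em 590 nm, as survival relative to control wells after blank subtraction.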

PC-3 [13] = experiment: Antiproliferative activity against human PC3 cells assessed as growth inhibition at 1 uM after 48 hrs by resazurin reduction test; type: functional, cell-based; summary of the method: as §2
PA-1 [14] = experiment: Antiproliferative activity against human PA1 cells assessed as growth inhibition at 1 uM after 48 hrs by resazurin reduction test; type: functional, cell-based; summary of the method: as §2
PA-1 [15] = experiment: Antiproliferative activity against human PA1 cells assessed as growth inhibition at 10 uM after 48 hrs by resazurin reduction test; type: functional, cell-based; summary of the method: as §2

Activity [1] [%] | Activity [2] [%] | Activity [4] [%] | Activity [5] [%] | Activity [6] [%] | Activity [7] [%] | pIC50 [8] | pIC50 [10] | pIC50 (PC-3 [3]; PC-3, 48 h) | pIC50 (DU-145; DU-145, 48 h) | SMILES | growth inhibition (GI) (PC-3 [3]) | growth inhibition (GI) (DU-145) | growth inhibition (GI) (PA-1 [9]) | pIC50 (PA-1 [9]; PA-1, 48 h) | pIC50 [11] | growth inhibition (GI) (PC-3 [12]) | growth inhibition (GI) (PC-3 [13]) | growth inhibition (GI) (PA-1 [14]) | growth inhibition (GI) (PA-1 [15])
40 | 77 | 90 | 39 | 16 | 93 | 6.39 | – | – | – | COC(=O)c1cc2c([nH]c3cccc(N)c32)c2[nH]ccc12 | inactive | inactive | inactive | – | – | – | – | – | –
47 | 75 | 57 | 15 | 24 | 95 | 6.30 | 5.52 | 5.22 | < 4.30 | COC(=O)c1cc2c3ccccc3[nH]c2c2[nH]ccc12 | – | – | – | 4.57 | 5.10 | – | – | – | –
103 | 89 | 103 | 87 | 55 | 101 | – | – | – | – | Nc1cccc2[nH]c3c(cc(C(=O)O)c4cc[nH]c43)c12 | – | – | – | – | – | inactive | inactive | inactive | inactive
– | – | – | – | – | – | – | – | – | – | O=Cc1c[nH]c2c1ccc1c3ccccc3[nH]c12 | – | – | – | – | 4.68 | – | – | – | –
101 | 93 | 90 | 70 | 65 | 100 | – | – | – | – | O=C(O)c1cc2c3ccccc3[nH]c2c2[nH]ccc12 | – | – | – | – | – | inactive | inactive | inactive | inactive
